The values that follow come from ChEMBL document CHEMBL4311987, “Discovery of novel allosteric site and covalent inhibitors of FBPase with potent hypoglycemic effects” (Eur J Med Chem, 2019).

Structures are written as SMILES. The source made the active and inactive calls. No cut-off for these calls is given here.

As usually defined, the Kd is the concentration at which binding is half-saturated. For orientation: inhibition means the percentage by which the read-out fell short of the control. Usually IC50 stands for the concentration at which inhibition is half-maximal. Read a high IC50 as lower potency.

The target in series [1] is T1, Fructose-1,6-bisphosphatase 1 (Homo sapiens) (UniProt P09467).
T1 sequence (whole entry): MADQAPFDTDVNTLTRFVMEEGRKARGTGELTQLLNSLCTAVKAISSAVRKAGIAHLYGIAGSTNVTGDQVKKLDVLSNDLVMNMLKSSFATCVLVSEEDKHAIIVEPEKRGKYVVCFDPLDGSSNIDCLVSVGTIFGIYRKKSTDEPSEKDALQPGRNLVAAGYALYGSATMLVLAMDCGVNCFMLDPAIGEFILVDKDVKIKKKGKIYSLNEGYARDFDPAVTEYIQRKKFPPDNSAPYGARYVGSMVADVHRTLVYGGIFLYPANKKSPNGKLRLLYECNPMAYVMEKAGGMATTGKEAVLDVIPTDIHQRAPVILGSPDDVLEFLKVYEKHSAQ
The series can be described thus: Binding affinity to human FBPase expressed in Escherichia coli BL21 (DE3) incubated for 2 hrs by LC-MS analysis.

The target in series [2] is T2, Fructose-1,6-bisphosphatase 1 (Homo sapiens, UniProt P09467).
T2 sequence (P09467 whole entry): T1 sequence (whole entry)
The series can be described thus: Binding affinity to human FBPase expressed in Escherichia coli BL21 (DE3) assessed as dissociation constant at 100 uM by UV-visible spectroscopy.

For another series, the species on record is Homo sapiens. The series can be described thus: Selectivity index, ratio of IC50 for human FBPase D127A mutant expressed in Escherichia coli BL21 (DE3) to IC50 for human FBPase expressed in Escherichia coli BL21 (DE3). An outline of the steps: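 IC50 values for each FBPase point mutant and for wild-type human FBPase came from the same malachite-green assay. The index is mutant IC50 divided by wild-type IC50.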

The target of series [3] is T1, Fructose-1,6-bisphosphatase 1 (Homo sapiens). The series can be described thus: Competitive inhibition of human FBPase expressed in Escherichia coli BL21 (DE3) using FBP as substrate incubated for 5 mins in presence of Mg2+ by malachite green dye based spectrophotometry. An outline of the steps:
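Malachite-green phosphate readout of human FBPase (300 nM, E. coli-expressed) in 50 mM Tris-HCl pH 7.4 with 0.4 mM FBP, 5 min at 37 °C. Compound concentration was varied at fixed Mg2+ levels, with Mg2+ raised from 1 mM to 10 mM, to assess competition with Mg2+.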

Series [4] concerns the target Fructose-1,6-bisphosphatase 1 (Homo sapiens, UniProt P09467, D128A). Put plainly: Inhibition of human FBPase D127A mutant expressed in Escherichia coli BL21 (DE3) using FBP as substrate incubated for 5 mins by malachite green dye based spectrophotometry. Summed up:
(§1)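 Recombinant human FBPase (wild type or point mutants) was expressed in E. coli BL21 (DE3), purified and stored in 50% glycerol at -20 °C. Reactions ran 5 min at 37 °C, and released phosphate was read by malachite green.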

Series [5] deals with Fructose-1,6-bisphosphatase 1 (Homo sapiens, UniProt P09467, Y259A). Put plainly: Inhibition of human FBPase Y258A mutant expressed in Escherichia coli BL21 (DE3) using FBP as substrate incubated for 5 mins by malachite green dye based spectrophotometry. Summed up:
as §1

For series [6], the target named is T1, Fructose-1,6-bisphosphatase 1 (Homo sapiens). The series can be described thus: Reversible inhibition of human FBPase expressed in Escherichia coli BL21 (DE3) at 20 times diluted IC50 using FBP as substrate preincubated for 30 to 180 mins followed by 20 fold compound dilution by malachite green dye based spectrophotometry. Summed up:
(§2)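 Activity was started with 0.4 mM FBP and 0.8 mM Mg2+. Reactions were stopped with 1 M perchloric acid at 30, 60, 90, 120, 150 and 180 min, and phosphate was then detected by malachite green.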

For series [7] the target is unchanged. Put plainly: Inhibition of human FBPase expressed in Escherichia coli BL21 (DE3) at 10 times of IC50 using FBP as substrate incubated for 30 to 180 mins mins by malachite green dye based spectrophotometry. An outline of the steps:
as §2

The subject of series [8] is Hepatocyte. Put plainly: Inhibition of lipid accumulation in C57BLKS rat Primary hepatocytes assessed as reduction in insulin and glucose-induced TG level at 100 uM incubated for 24 hrs. The series is classed as functional, cell-based. An outline of the steps:
(§3)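 After overnight culture in DMEM, rat primary hepatocytes pretreated with compounds, then held in 25 mM glucose plus 500 nM insulin for 24 h to induce lipid accumulation. Triglyceride and total cholesterol measured with assay kits and normalized to BCA protein. Means ± SEM of four independent experiments.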

The test system of series [9] is Hepatocyte. The series can be described thus: Inhibition of glucose production in C57BLKS rat Primary hepatocytes at 400 uM incubated for 3 hrs by glucose assay kit method relative to control. The series is classed as functional. Summed up:
(§4)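 Rat primary hepatocytes cultured overnight in DMEM/10% FBS, then pretreated with compounds for 3 h in fresh medium. Switched to glucose-free DMEM with 2 mM sodium pyruvate, 20 mM sodium lactate and compound for 3 h. Medium glucose measured with a kit and normalized to BCA protein. Pathological arm adds 1 µM dexamethasone plus 200 µM cAMP for 3 h. Means ± SEM, n=4.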

In series [10] the test system is Hepatocyte. The series can be described thus: Cytotoxicity against C57BLKS rat Primary hepatocytes assessed as cell viability by measuring cellular protein level at 25 to 100 uM in presence of insulin and glucose by bicinchoninic acid method. Type of series: cell-based. An outline of the steps:
(§5)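 Primary hepatocytes isolated from rat, cultured overnight in DMEM with 10% FBS, then exposed to compounds. Cellular protein per group measured by bicinchoninic acid (BCA) method as a viability control. The same protein values serve to normalize glucose, TG and TC contents. Pathological stimulation where applicable: 1 µM dexamethasone plus 200 µM cAMP, or 25 mM glucose plus 500 nM insulin for 24 h. Means ± SEM, four independent experiments.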

Series [11] can be described thus: Cytotoxicity against C57BLKS rat Primary hepatocytes assessed as cell viability incubated for 6 hrs by SRB assay. The series is classed as cell-based, Hepatocyte. To be noted: read-out: Activity. Summed up: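 Rat primary hepatocytes under physiological conditions exposed to compounds for 6 h. Viability read by sulforhodamine B staining. Means ± SEM of four independent experiments.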
(In general: In SRB staining, fixed cells bind dye roughly in proportion to their protein.)

Series [12] concerns Hepatocyte. Put plainly: Cytotoxicity against C57BLKS rat Primary hepatocytes assessed as cell viability by measuring cellular protein level at 10 to 300 uM by bicinchoninic acid method. Type of series: cell-based. Summed up:
as §5

Series [13] deals with Hepatocyte. The series can be described thus: Inhibition of lipid accumulation in C57BLKS rat Primary hepatocytes assessed as reduction in insulin and glucose-induced TC level incubated for 24 hrs. Type of series: functional, cell-based. Summed up:
as §3

Series [14] is described as follows: Acute toxicity in C57BL/6 mouse assessed as mortality at 600 mg/kg, po observed for 14 days. Type of series: organism-based. To be noted: in vivo, 336 h. Summed up: (§6)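 Sixteen male C57BL/6 mice, 8 weeks old, were randomised into two groups. Each group got a single oral dose on day 1, either vehicle or 600 mg/kg. Animals were watched for 14 days for mortality, body-weight loss and allergic reactions, against controls.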

Series [15] has as its system Hepatocyte. The series can be described thus: Inhibition of lipid accumulation in C57BLKS rat Primary hepatocytes assessed as reduction in insulin and glucose-induced TC level at 10 uM incubated for 24 hrs. The series is classed as functional, cell-based. Summed up: as §3
Series [16] in a line: Acute toxicity in C57BL/6 mouse assessed as weight loss at 600 mg/kg, po observed for 14 days. The series is classed as organism-based. To be noted: in vivo, 336 h. Summed up: as §6
The test system of series [17] is Hepatocyte. Put plainly: Inhibition of glucose production in C57BLKS rat Primary hepatocytes incubated for 3 hrs by glucose assay kit method. Type of series: functional, cell-based. Summed up:
as §4

Series [18] in a line: Acute toxicity in C57BL/6 mouse assessed as allergic action at 600 mg/kg, po observed for 14 days. The series is classed as organism-based. To be noted: in vivo, 336 h. Summed up: as §6
Series [19] relates to Hepatocyte. Put plainly: Inhibition of glucose production in cAMP and Dex pre-treated C57BLKS rat Primary hepatocytes at 100 uM incubated for 3 hrs by glucose assay kit method. Type of series: functional. An outline of the steps:
as §4

In series [20] the test system is Hepatocyte. The series can be described thus: Cytotoxicity against C57BLKS rat Primary hepatocytes assessed as cell viability by measuring cellular protein level at 10 to 100 uM in presence of cAMP and Dex by bicinchoninic acid method. The series is classed as cell-based. Summed up:
as §5

Fructose-1,6-bisphosphatase 1 (Homo sapiens, UniProt P09467, Y259A), sequence (P09467 2-338 Y259A limits assumed): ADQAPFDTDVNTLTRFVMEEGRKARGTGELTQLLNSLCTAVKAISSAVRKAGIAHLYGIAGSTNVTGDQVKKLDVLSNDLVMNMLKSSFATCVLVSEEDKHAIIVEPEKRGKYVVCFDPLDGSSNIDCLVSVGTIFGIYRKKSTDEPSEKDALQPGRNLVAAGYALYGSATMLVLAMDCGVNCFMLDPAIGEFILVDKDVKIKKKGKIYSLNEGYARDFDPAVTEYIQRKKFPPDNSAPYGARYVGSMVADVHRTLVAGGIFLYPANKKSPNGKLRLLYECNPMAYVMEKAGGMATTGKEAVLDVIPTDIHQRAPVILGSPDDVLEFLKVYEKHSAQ
Fructose-1,6-bisphosphatase 1 (Homo sapiens, UniProt P09467, D128A), sequence (P09467 2-338 D128A limits assumed): as the sequence (P09467 2-338 Y259A limits assumed) above, with D127A, A258Y counted along it

As to `N#Cc1ccc(/C=C/[N+](=O)[O-])cc1`, in series [1], the outcome was Active. For the same compound, the Kd in [2] worked out at 54 µM. Moreover, in the series listed under Homo sapiens, the Ratio IC50 stood at 5.7. Also, the inhibition entry in series [3] and in series [6] was “Active” throughout. Besides, the IC50 in series [4] turned out to be 2 µM; in series [5] it was 1.5 µM. Further, the inhibition in [7] was 100%.

As to `CCOC(=O)C(C)(C)Oc1ccc(F)c(/C=C/[N+](=O)[O-])c1`, the inhibition result in the series with Hepatocyte [8] was “inactive”. In addition, in the series with Hepatocyte [9], at 400 µM the inhibition was 90%. Moreover, the Activity entry (in the series on Hepatocyte [10]; in the series with Hepatocyte [12]; in series [14]; in series [16]; in series [18]; with Hepatocyte [20]) was “Non-Toxic” in each case. The viability at 6 h in series [11] was greater than 80%. Also, the inhibition result in the series with Hepatocyte [13] and in the series with Hepatocyte [17] was “Dose-dependent effect” each time. For the same compound, in [5], the IC50 amounted to 2.9 µM. For the same compound, the inhibition result with Hepatocyte [15] is “Active”. The inhibition at 100 µM with Hepatocyte [19] turned out to be 95%.

Take `O=[N+]([O-])/C=C/c1cccc(F)c1`: the result in [1] was Active. Further, the Ratio IC50 in the series filed under Homo sapiens stood at 13. The inhibition result in [3] and in [6] was “Active” in each case. For the same compound, the IC50 in [4] stood at 4 µM; in series [5], 19 µM. In series [7], this compound came in with an inhibition of 100%.
